Test results taken from ChEMBL document CHEMBL3297648, “Diterpenoids from the Chinese liverwort Heteroscyphus tener and their antiproliferative effects” (J Nat Prod, 2014).
Calls of active or inactive are those of the source. The calls are words filed in the database; no cut-off is given here.

Tests used:
[1] = Decrease in BRCA1 protein expression in human PC3 cells at 20 uM after 2 to 48 hrs by western blot analysis; format: functional, cell-based; conditions: PC-3
Method in brief: (§1)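 Cells treated at 20 μM for various times, lysed in RIPA buffer with protease/phosphatase inhibitors, protein quantified by BCA. Equal protein run on 12% SDS-PAGE, transferred to nitrocellulose, blocked 1 h in 5% milk/TBST, primary antibodies overnight at 4 °C, secondary 1:2000 for 45 min, ECL detection on film. GAPDH used as loading control.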

[2] = target: Breast cancer type 1 susceptibility protein (Homo sapiens) (UniProt P38398); experiment: Inactivation of BRCA1 in human DU145 cells assessed as decline in BRCA1 phosphorylation at Ser1524 at 20 uM by western blot analysis; format: cell-based; conditions: DU-145; method in brief: as §1
[3] = Decrease in BRCA1 protein expression in human DU145 cells at 20 uM after 2 to 48 hrs by western blot analysis; format: functional, cell-based; conditions: DU-145; method in brief: as §1
DU-145 [4] = experiment: Cell cycle arrest at G0/G1 phase in human DU145 cells after 24 hrs by propidium iodide staining based flow cytometry; format: functional
NCI-H292 = experiment: Antiproliferative activity against human NCI-H292 cells assessed as inhibition of cell viability after 24 hrs by MTT assay; format: functional, cell-based; conditions: NCI-H292, 24 h
Method in brief: (§2)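 Cells grown to 50–70% confluence (RWPE1 in K-SFM with pituitary extract and EGF; the other lines in RPMI 1640 with 10% FBS), 5% CO2, 37 °C. Treated for 24 h with DMSO vehicle, compounds, or cisplatin as positive control. MTT (5 mg/mL) added for 4 h, formazan dissolved in DMSO, absorbance read at 570 nm. Viability taken relative to untreated cells after blank subtraction, IC50 fitted from % viability, at least three experiments.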

[5] = Antiproliferative activity against human PC3 cells assessed as inhibition of cell viability after 24 hrs by MTT assay; format: functional, cell-based; conditions: PC-3, 24 h; method in brief: as §2
DU-145 [6] = experiment: Antiproliferative activity against human DU145 cells assessed as inhibition of cell viability after 24 hrs by MTT assay; format: functional, cell-based; conditions: DU-145, 24 h; method in brief: as §2
K562 = experiment: Antiproliferative activity against human K562 cells assessed as inhibition of cell viability after 24 hrs by MTT assay; format: functional, cell-based; conditions: K562, 24 h; method in brief: as §2
[7] = Antiproliferative activity against human RWPE1 cells assessed as inhibition of cell viability after 24 hrs by MTT assay; format: cell-based; conditions: RWPE-1, 24 h; method in brief: as §2
[8] = Antiproliferative activity against HBE cells assessed as inhibition of cell viability after 24 hrs by MTT assay; format: cell-based; conditions: Homo sapiens; method in brief: as §2
[9] = Cell cycle arrest in human PC3 cells assessed as accumulation at subG1 phase at 10 uM after 24 hrs by propidium iodide staining based flow cytometry (reference value: 0.13%); format: functional; conditions: PC-3
[10] = Cell cycle arrest in human PC3 cells assessed as accumulation at G2/M phase at 10 uM after 24 hrs by propidium iodide staining based flow cytometry (reference value: 10.43%); format: functional; conditions: PC-3
[11] = Cell cycle arrest in human PC3 cells assessed as accumulation at S phase at 20 uM after 24 hrs by propidium iodide staining based flow cytometry (reference value: 22.07%); format: functional; conditions: PC-3
[12] = Cell cycle arrest in human PC3 cells assessed as accumulation at G2/M phase at 20 uM after 24 hrs by propidium iodide staining based flow cytometry (reference value: 10.43%); format: functional; conditions: PC-3
DU-145 [13] = experiment: Cell cycle arrest in human DU145 cells assessed as accumulation at subG1 phase at 10 uM after 24 hrs by propidium iodide staining based flow cytometry (reference value: 0.28%); format: functional
DU-145 [14] = experiment: Cell cycle arrest in human DU145 cells assessed as accumulation at G2/M phase at 10 uM after 24 hrs by propidium iodide staining based flow cytometry (reference value: 10.44%); format: functional
DU-145 [15] = experiment: Cell cycle arrest in human DU145 cells assessed as accumulation at G0/G1 phase at 20 uM after 24 hrs by propidium iodide staining based flow cytometry (reference value: 63.34%); format: functional
DU-145 [16] = experiment: Cell cycle arrest in human DU145 cells assessed as accumulation at G2/M phase at 20 uM after 24 hrs by propidium iodide staining based flow cytometry (reference value: 10.44%); format: functional
[17] = Decrease in cyclin E protein expression in human DU145 cells by western blot analysis; format: functional, cell-based; conditions: DU-145, TDE = time-dependent effect
Method in brief: (§3)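 Western blot of cyclin D1, cyclin E, Cdk4 and p21 in PC3 and DU145 lysates. Lysis in RIPA buffer plus protease inhibitors, BCA quantification, 12% SDS-PAGE, nitrocellulose transfer, milk block, primaries overnight at 4 °C, secondary 1:2000 for 45 min, ECL read-out. GAPDH served as loading control.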

[18] = Decrease in Cdk4 protein expression in human DU145 cells after 2 to 48 hrs by western blot analysis; format: functional, cell-based; conditions: DU-145; method in brief: as §3
DU-145 [19] = experiment: Increase in p21CIP1 protein expression in human DU145 cells after 2 to 48 hrs by western blot analysis; format: functional, cell-based; method in brief: as §3
PC-3 [20] = experiment: Induction of apoptosis in human PC3 cells assessed as early apoptotic cells at 20 uM after 4 hrs by Annexin V-FITC/propidium iodide staining based flow cytometry (reference value: 0.79%); format: functional
Method in brief: (§4)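 Cells seeded in 6-well plates for 24 h, then given 20 μM for the stated times. Cells were trypsinized, PBS-washed, stained with annexin V-FITC/PI, and analysed immediately by flow cytometry. Means ± SD of three independent experiments; Student's t test against untreated control.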

PC-3 [21] = experiment: Induction of apoptosis in human PC3 cells assessed as early apoptotic cells at 20 uM after 8 hrs by Annexin V-FITC/propidium iodide staining based flow cytometry (reference value: 0.79%); format: functional; method in brief: as §4
PC-3 [22] = experiment: Induction of apoptosis in human PC3 cells assessed as necrotic cells at 20 uM after 12 hrs by Annexin V-FITC/propidium iodide staining based flow cytometry (reference value: 0.98%); format: functional; method in brief: as §4
PC-3 [23] = experiment: Induction of apoptosis in human PC3 cells assessed as early apoptotic cells at 20 uM after 24 hrs by Annexin V-FITC/propidium iodide staining based flow cytometry (reference value: 0.79%); format: functional; method in brief: as §4
DU-145 [24] = experiment: Induction of apoptosis in human DU145 cells assessed as early apoptotic cells at 20 uM after 4 hrs by Annexin V-FITC/propidium iodide staining based flow cytometry (reference value: 1.60%); format: functional; method in brief: as §4
DU-145 [25] = experiment: Induction of apoptosis in human DU145 cells assessed as late apoptotic cells at 20 uM after 8 hrs by Annexin V-FITC/propidium iodide staining based flow cytometry (reference value: 1.53%); format: functional; method in brief: as §4
DU-145 [26] = experiment: Induction of apoptosis in human DU145 cells assessed as necrotic cells at 20 uM after 12 hrs by Annexin V-FITC/propidium iodide staining based flow cytometry (reference value: 0.21%); format: functional; method in brief: as §4
DU-145 [27] = experiment: Induction of apoptosis in human DU145 cells assessed as late apoptotic cells at 20 uM after 24 hrs by Annexin V-FITC/propidium iodide staining based flow cytometry (reference value: 1.53%); format: functional; method in brief: as §4
PC-3 [28] = experiment: Induction of apoptosis in human PC3 cells at 20 uM by Annexin V-FITC/propidium iodide staining based flow cytometry; format: functional, cell-based; conditions: TDE = time-dependent effect; method in brief: as §4
DU-145 [29] = experiment: Antiproliferative activity against human DU145 cells assessed as inhibition of cell viability at 20 uM pretreated for 1 hr with 5 mM antioxidant NAC measured after 24 hrs by MTT assay; format: functional, cell-based

Chain of Breast cancer type 1 susceptibility protein (Homo sapiens) (P38398 whole entry, looked up): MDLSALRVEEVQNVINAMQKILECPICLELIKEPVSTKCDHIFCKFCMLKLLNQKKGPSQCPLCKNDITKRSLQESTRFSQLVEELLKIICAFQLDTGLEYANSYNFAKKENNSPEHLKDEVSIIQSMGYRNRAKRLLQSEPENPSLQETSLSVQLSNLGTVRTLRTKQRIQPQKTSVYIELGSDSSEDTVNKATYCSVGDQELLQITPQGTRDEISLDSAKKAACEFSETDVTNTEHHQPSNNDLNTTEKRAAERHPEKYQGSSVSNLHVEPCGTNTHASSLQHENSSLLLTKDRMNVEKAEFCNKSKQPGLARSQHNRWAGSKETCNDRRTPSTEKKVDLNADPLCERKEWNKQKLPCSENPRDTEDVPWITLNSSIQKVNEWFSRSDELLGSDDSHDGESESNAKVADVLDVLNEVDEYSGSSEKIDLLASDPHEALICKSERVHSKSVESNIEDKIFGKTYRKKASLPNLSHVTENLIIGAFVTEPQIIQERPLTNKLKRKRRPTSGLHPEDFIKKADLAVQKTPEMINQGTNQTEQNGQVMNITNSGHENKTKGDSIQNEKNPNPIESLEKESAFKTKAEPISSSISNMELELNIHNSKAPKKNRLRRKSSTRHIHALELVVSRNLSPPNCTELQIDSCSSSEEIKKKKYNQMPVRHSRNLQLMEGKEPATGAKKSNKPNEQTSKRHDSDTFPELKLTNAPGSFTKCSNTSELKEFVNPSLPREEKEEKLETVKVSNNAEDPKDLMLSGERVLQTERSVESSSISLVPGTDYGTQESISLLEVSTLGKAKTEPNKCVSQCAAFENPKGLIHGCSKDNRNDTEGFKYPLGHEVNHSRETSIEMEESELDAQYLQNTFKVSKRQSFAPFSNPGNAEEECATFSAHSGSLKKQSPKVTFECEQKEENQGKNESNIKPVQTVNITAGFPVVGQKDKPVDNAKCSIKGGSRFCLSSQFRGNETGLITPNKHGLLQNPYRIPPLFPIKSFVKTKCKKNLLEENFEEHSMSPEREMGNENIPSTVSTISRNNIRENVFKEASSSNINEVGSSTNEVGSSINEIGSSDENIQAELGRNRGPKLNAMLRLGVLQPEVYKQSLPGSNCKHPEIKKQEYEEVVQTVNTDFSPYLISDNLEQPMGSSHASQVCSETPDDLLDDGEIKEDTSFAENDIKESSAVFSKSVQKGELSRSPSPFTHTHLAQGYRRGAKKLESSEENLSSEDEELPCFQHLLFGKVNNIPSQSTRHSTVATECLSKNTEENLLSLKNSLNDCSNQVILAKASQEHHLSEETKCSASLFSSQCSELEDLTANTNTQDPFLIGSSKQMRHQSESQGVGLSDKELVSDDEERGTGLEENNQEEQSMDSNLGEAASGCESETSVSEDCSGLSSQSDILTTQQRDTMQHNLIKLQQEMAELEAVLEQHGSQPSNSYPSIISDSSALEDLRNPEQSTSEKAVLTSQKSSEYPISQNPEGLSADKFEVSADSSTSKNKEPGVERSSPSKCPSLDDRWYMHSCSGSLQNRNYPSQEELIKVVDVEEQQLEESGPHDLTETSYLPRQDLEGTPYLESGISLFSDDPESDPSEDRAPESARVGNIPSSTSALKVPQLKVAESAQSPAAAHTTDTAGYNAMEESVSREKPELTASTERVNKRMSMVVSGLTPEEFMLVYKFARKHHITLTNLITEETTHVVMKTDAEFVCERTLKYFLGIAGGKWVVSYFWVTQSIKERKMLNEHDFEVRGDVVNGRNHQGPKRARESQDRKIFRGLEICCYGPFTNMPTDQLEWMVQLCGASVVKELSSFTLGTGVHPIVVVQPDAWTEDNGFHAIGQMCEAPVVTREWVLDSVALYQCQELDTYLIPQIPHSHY

C=C[C@@](C)(O)CC[C@@H]1C(C)=CC[C@@H]2C(C)(C)CCC[C@@]12C
inhibition [1]: inactive
inhibition [2]: Active
inhibition [3]: inactive
Activity (DU-145 [4]): Dose-dependent effect
IC50 (NCI-H292): 17.1 µM
IC50 [5]: 26.6 µM
IC50 (DU-145 [6]): 28.5 µM
IC50 (K562): 15.8 µM
IC50 [7]: 81 µM
IC50 [8]: 53.9 µM
Activity [9]: 1.94%
Activity [10]: 11.1%
Activity [11]: 4.24%
Activity [12]: 10.9%
Activity (DU-145 [13]): 1.97%
Activity (DU-145 [14]): 8.38%
Activity (DU-145 [15]): 75.55%
Activity (DU-145 [16]): 12.9%
inhibition [17]: tde
inhibition [18]: Active
Activity (DU-145 [19]): Active
Activity (PC-3 [20]): 2.48%
Activity (PC-3 [21]): 2.27%
Activity (PC-3 [22]): 4.68%
Activity (PC-3 [23]): 1.61%
Activity (DU-145 [24]): 4%
Activity (DU-145 [25]): 8.94%
Activity (DU-145 [26]): 1.05%
Activity (DU-145 [27]): 15.33%
Activity (PC-3 [28]): tde
inhibition (DU-145 [29]): inactive
